# NPY-Y2 PAM-ag – potentiates or activates human NPY-Y2 receptor; P49146; cells expressing NPY-Y2, potentiator/agonist read-out; activation, % at 3.6 µM; AID 1359; hit rate 0.45% among 220,000; in the data active means activation above about 27%;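 further: cells stimulated with NPY near EC25 plus isoproterenol at EC100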
# NPY-Y2 antag – antagonists of human neuropeptide Y receptor Y2; inhibition, % at 2.7 µM; NPY-Y2 expressing cells, antagonist mode; hit rate 0.99% among 140,000; AID 793
# NPY Y1 blocker – NPY-Y1 (human) receptor antagonism; HEK293-CNG Y1 cells, membrane potential fluorescence; NPY at EC95, then isoproterenol; inhibition, % at 3.6 µM; hit rate 1% among 200,000; AID 1040;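 active means inhibition above the campaign mean inhibition of all tested compounds plus 3 SD, cut at about 20% in these data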
# Target sequence (P25929 whole entry, looked up): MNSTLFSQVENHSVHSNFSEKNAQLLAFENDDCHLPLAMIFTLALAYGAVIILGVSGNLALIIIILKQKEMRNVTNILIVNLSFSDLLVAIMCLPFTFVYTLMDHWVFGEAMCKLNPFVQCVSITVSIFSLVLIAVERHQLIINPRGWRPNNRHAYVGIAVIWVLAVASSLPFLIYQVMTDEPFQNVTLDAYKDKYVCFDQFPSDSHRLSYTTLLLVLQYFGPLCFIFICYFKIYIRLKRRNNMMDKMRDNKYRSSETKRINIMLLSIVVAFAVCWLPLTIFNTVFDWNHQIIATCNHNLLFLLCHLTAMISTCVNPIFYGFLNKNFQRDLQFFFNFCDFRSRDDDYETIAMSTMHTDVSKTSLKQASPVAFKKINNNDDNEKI
#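 Material: HEK293 cells co-expressing NPY Y1 receptor and cyclic-nucleotide gated channel. Timing: compound incubation 1 h at room temperature, readout 45 min post-stimulation. Signal: fluorescence, membrane potential probe.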
# NPY-Y1 PAM-ag – potentiates or activates human NPY-Y1 receptor | P25929 | NPY-Y1 expressing cells, potentiator/agonist activation | activation, % at 3.6 µM | hit rate 0.37% among 220,000; in the data active means activation above about 33%, passing the limit was not always enough;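 further: cells stimulated with NPY at EC10 then isoproterenol at EC100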
# NPY-Y1 ant conf – human NPY-Y1 antagonism, confirmation; HEK293-CNG NPY-Y1, membrane potential fluorescence, cAMP; NPY challenge against isoproterenol-raised cAMP; AID 1254; hit rate 21% among 1,200; inhibition, % at 3.6 µM; shares compounds with NPY Y1 blocker; in the data active means inhibition above about 20%
# NPY-Y2 antag ct – counter-screen for NPY-Y1 antagonists: human NPY-Y2 antagonism; hit rate 28% among 1,200; inhibition, % at 3.6 µM; HEK293 NPY-Y2 CNG membrane potential fluorescence; cells given NPY, then isoproterenol; shares compounds with NPY Y1 blocker; AID 1255
# A number is an active result; i = inactive; nt = no result given. Hits are enriched below; roughly 1.8% of the tested compounds scored in any of these assays. Unless noted, no stated cut-off is given here; in the data, active means inhibition above about 17%; inactive means the rest.
SMILES,NPY-Y2 PAM-ag,NPY-Y2 antag,NPY Y1 blocker,NPY-Y1 PAM-ag,NPY-Y1 ant conf,NPY-Y2 antag ct
O=C(c1ccc2c(c1)OCO2)C1CCCN(C2CCN(CCc3ccccc3)CC2)C1 (stereo unspecified),i,nt,21.9,i,i,23.1
O=C(NC(=S)NCc1ccc(F)cc1)c1ccccc1,i,i,23,i,i,i
Cc1ccc(S(=O)(=O)Nc2ccc(S(=O)(=O)NC(C)(C)C)cc2)cc1,i,i,i,i,nt,nt
CCC(C)(C(=O)NC1CCCCC1)N(Cc1cccs1)C(=O)c1ccccn1 (stereo unspecified),i,nt,22,i,i,i
COc1ccc(C(=O)Nc2ccc(Cl)cc2C(=O)NCc2ccco2)cc1OC,i,i,24.5,i,24.7,24.0
Cc1ccc(NC2=C(Cl)C(=O)c3ccccc3C2=O)cc1,i,i,i,i,nt,nt
C[C@H]1CC[C@H]2C(=O)N3[C@H](c4ccccc4Br)[C@@H](C)CC[C@H]3C(=O)N2[C@@H]1c1ccccc1Br,i,i,28,i,i,i
COc1ccc(Br)cc1CNC(=O)CCc1nc(-c2ccc(C)cc2)no1,i,i,21,i,i,i
Cc1noc(C)c1CSc1nc2[nH]ncc2c(=O)n1-c1ccccc1,i,i,21.1,i,i,i
N#Cc1nc(COc2ccccc2)oc1N1CCC(Cc2ccccc2)CC1,i,i,32.4,i,20.7,21.4
COc1ccc(N2CCc3c(C)nc4c(OC)cc(OC)cc4c32)cc1,i,nt,34.1,i,25.9,23.6
O=C(O)CSc1ccc(NC(=O)Nc2ccccc2F)cc1,i,nt,nt,i,nt,nt
COc1cccc(C(=O)C2CCCN(Cc3cccn3-c3ccccn3)C2)c1 (stereo unspecified),i,nt,37.4,i,34.8,29.9
COc1ccc(C)cc1NC(=O)CSc1nnc(COc2ccccc2)n1Cc1ccco1,i,i,20.8,i,i,i
CCCCNC(=O)c1onc(CSc2cccc(OCC)c2)c1C(=O)O,i,i,22.3,i,i,i
O=C(Cc1c[nH]c2ccccc12)Nc1ccc(N2CCOCC2)cc1,i,nt,i,i,nt,nt
CCCSc1nc2cc(OC)c(OC)cc2c(=N)n1CCCN1CCOCC1,i,nt,71.3,i,22.4,31.7
CSc1nc2ccccc2c(=O)n1C1CCOC(C)(C)C1 (stereo unspecified),i,nt,i,i,nt,nt
CC1CCCN(CCCOc2ccccc2-c2ccccc2)C1 (stereo unspecified),i,nt,25,i,i,i
CC(C(=O)Nc1ccc(S(=O)(=O)N2CCOCC2)cc1)N1C(=O)C2CC=CCC2C1=O (stereo unspecified),i,nt,i,i,nt,nt
O=C(Nc1ccc(S(=O)(=O)Nc2ccc(F)cc2)cc1)c1ccc(CN2CCOCC2)cc1,i,nt,i,i,nt,nt
COc1cccc(CC(=O)Nc2ccc(S(=O)(=O)Nc3nc(C)cc(C)n3)cc2)c1,i,nt,i,i,nt,nt
O=C(COC(=O)COc1ccc2ccccc2c1)NCC(F)(F)F,i,nt,28.7,i,i,i
COc1ccc(-c2n(Cc3ccccc3)c3ccccc3[n+]2Cc2ccccc2)cc1,i,nt,62,i,i,22
Cc1ccc(-c2cc3cccc[n+]3cc2-c2ccc(C)cc2)cc1,i,i,21.7,i,32.2,20.9
SMILES,NPY-Y2 PAM-ag,NPY-Y2 antag,NPY Y1 blocker,NPY-Y1 PAM-ag,NPY-Y1 ant conf,NPY-Y2 antag ct
C=CCNc1cnn(-c2ccc(C)cc2)c(=O)c1Sc1ccc(C)cc1,i,nt,i,i,nt,nt
CCCCN(CCCC)c1cc(C)nc(-c2ccccc2O)n1,i,i,21.7,i,i,i
COc1cccc(C(=O)N2CCN=C2SC)c1,i,nt,i,i,nt,nt
CN(Cc1c(C(=O)N2CCc3ccccc3C2)nc2ccc(Cl)cn12)C(C1CC1)C1CC1,i,nt,25,i,i,i
O=C(CCCN1C(=O)c2cccc3cccc(c23)C1=O)N1CCc2ccccc2C1,i,i,23,i,i,i
O=C(Nc1cccc(Cl)c1)OCc1cn(-c2ccc(Cl)cc2)nn1,i,i,20,i,i,i
CCOC(=O)C1(CC2CCCCO2)CCN(Cc2c(C)cc(C)cc2-n2cccn2)CC1 (stereo unspecified),i,nt,24,i,i,i
CCc1n[nH]c(=S)n1/N=C/c1c(C)nn(-c2ccccc2)c1Cl,i,nt,45.3,i,31.9,53.4
CCOC(=O)C1(CCCc2ccccc2)CCN(C2CCSCC2)CC1,i,nt,51.5,i,29.1,i
CCOC(=O)c1cnc2ccc(OC)cc2c1Nc1ccc2c(c1)OCCO2,i,i,39,i,i,i
C#CCOc1ccccc1C(N)=O,i,nt,nt,i,nt,nt
COc1ccc(N(C)S(=O)(=O)c2cccc(C(=O)Nc3nc4ccccc4[nH]3)c2)cc1,i,nt,i,i,nt,nt
O=C1N(c2ccccc2)C[C@@H]2C[C@@H](c3cc4ccccc4o3)N3CCC[C@@]123,i,nt,27.4,i,i,i
CC(=O)Nc1ccc(Nc2ccc3c4c(cc(=O)n3C)-c3ccccc3C(=O)c24)cc1,i,nt,i,i,nt,nt
Cc1ccc(-n2c(-c3ccccc3)c[n+]3c2CCc2ccccc2-3)c(C)c1,i,nt,58,i,32,i
O=C(CCS(=O)(=O)c1ccc(Cl)cc1)Nc1ccc(N2CCOCC2)cc1,i,nt,nt,i,nt,nt
CC1CCN(c2nc(-c3ccccc3O)nc3ccccc23)CC1,i,i,i,i,nt,nt
COc1ccc(CNC(=O)COC(=O)[C@H](Cc2c[nH]c3ccccc23)NC(=O)c2cccs2)cc1,i,i,i,i,nt,nt
COc1ccc(NC(=O)Cc2coc3cc(C)ccc23)cn1,i,nt,i,i,nt,nt
CCC(C)(C(=O)NC1CCCC1)N(Cc1ccco1)C(=O)Cc1cccs1 (stereo unspecified),i,i,49,i,22,i
COc1cc(/C=C(/C#N)C(=O)Nc2ccc(Cl)cc2)ccc1Oc1nc(Cl)ncc1F,i,nt,nt,i,nt,nt
COc1cccc(C2NC(=O)NC(C)=C2C(=O)Nc2ccc(C)cc2)c1 (stereo unspecified),i,i,i,i,nt,nt
COc1ccc(COC(=O)N/N=C(\C)CC(=O)Nc2ccc(Cl)cn2)cc1,i,nt,nt,i,nt,nt
COCCCn1c(=S)[nH]c(C)c(C)c1=O,i,nt,nt,i,nt,nt
Cc1cc(C(=O)N/N=C(\CCC(=O)O)c2cccs2)c2ccccc2n1,i,nt,35,i,i,i
CCOC(=O)C1(CC2CCCCO2)CCN(Cc2cc(F)ccc2-n2cccn2)CC1 (stereo unspecified),i,nt,25,i,i,i
CCOC(=O)c1cnc2ccc(C(=O)OC)cc2c1Nc1ccc2c(c1)OCCO2,i,i,i,i,nt,nt

# Assay outcomes (PubChem BioAssay)
